Measurements taken from publication PMC3204214 (Proteins, 2011).
“Also recorded” adds a separate entry of the source.

Experiments:
[1] = biological target: Chlamydomonas reinhardtii centrin (Chlamydomonas reinhardtii) (UniProt P05434); assay: ITC
[2] = ref [12]; cited from earlier work
[3] = holo-Crcen; ref [11]; cited from earlier work
[4] = biological target: melittin (Apis mellifera) (UniProt P01501); details: cited from earlier work
[5] = biological target: T1, Crcen (Chlamydomonas reinhardtii centrin) (Chlamydomonas reinhardtii, UniProt P05434); assay: Isothermal titration calorimetry of Crcen-MLT interaction; type: binding; details: ITC, pH 7.4, 25 °C
T1 sequence (P05434 2-169): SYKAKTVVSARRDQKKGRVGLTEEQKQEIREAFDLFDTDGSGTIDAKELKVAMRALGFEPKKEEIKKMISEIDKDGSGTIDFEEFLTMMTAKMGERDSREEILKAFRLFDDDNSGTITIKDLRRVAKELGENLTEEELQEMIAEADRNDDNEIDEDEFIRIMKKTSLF
Method in brief: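 Unlabeled recombinant centrin was expressed in E. coli, purified, and quantified by ε280 = 1,490 M⁻¹ cm⁻¹. The acetylated, amidated test peptide was dialysed against 0.1 N HCl to remove TFA, then against buffer. 120 μM peptide was injected sequentially into 10 μM centrin in 50 mM Hepes, 150 mM NaCl, 4 mM CaCl₂, 4 mM MgCl₂, pH 7.4, 25 °C. Data were fitted to a one-site binding model.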

[6] = FT-IR / 2D IR correlation spectroscopy, thermal dependence; type: physicochemical; details: ^13C-Crcen-MLT complex
human centrin 2 (Hscen2) = details: 30 °C, pH 6.5; compared to Crcen-MLT and CaM-MLT; ref [16]; cited from earlier work
calmodulin (CaM) = details: literature statement; cited from earlier work
human centrin 3 = details: compared to Hscen2-MLT (Kd 62.5 nM); ref [16],[25]; cited from earlier work
CaM (calmodulin) = details: cited from earlier work
tumor = details: ref [23],[24]; cited from earlier work
[7] = biological target: T1, Crcen (Chlamydomonas reinhardtii centrin); assay: X-ray crystal structure of Crcen-MLT complex; type: binding; details: PDB 3QRX, 2.30 Å, 4 Ca^2+ ions, Crcen-MLT 1:1.5 molar ratio

Melittin (Ac-…-NH2) (peptide), sequence (P01501 44-69): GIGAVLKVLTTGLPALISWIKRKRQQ
Chlamydomonas reinhardtii centrin (Chlamydomonas reinhardtii), sequence (P05434 whole entry): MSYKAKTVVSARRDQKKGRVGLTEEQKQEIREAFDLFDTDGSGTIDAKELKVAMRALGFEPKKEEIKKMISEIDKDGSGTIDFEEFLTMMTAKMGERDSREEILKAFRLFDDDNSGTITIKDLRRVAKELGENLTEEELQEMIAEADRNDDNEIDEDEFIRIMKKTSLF
human centrin 2, sequence (P41208 2-172): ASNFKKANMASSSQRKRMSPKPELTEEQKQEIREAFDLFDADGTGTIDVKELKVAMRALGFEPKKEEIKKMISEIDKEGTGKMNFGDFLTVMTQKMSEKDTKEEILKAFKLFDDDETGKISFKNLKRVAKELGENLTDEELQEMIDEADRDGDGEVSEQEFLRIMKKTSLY
melittin (Apis mellifera), sequence (P01501 44-70): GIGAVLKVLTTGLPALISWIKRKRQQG

Molecule: Melittin (Ac-…-NH2) (peptide)
- Kd [1]: 0.00741 µM
- dH [1]: -11.4 kJ/mol
- stoichiometry N [1]: 1.38

Molecule: Crcen: Chlamydomonas reinhardtii centrin (Swiss Protein Database accession number P05434), EF-hand calcium binding protein
- shift of amide I’ peak maximum with temperature, unlabeled Crcen [2]: 2.5 cm⁻¹
- Tm (transition temperature) [3]: 112.1 °C

Molecule: human centrin 2 (from UniProt P41208)
- Kd [4]: 0.0625 µM

Molecule: CC[C@H](C)[C@H](NC(=O)CNC(C)=O)C(=O)NCC(=O)N[C@@H](C)C(=O)N[C@H](C(=O)N[C@@H](CC(C)C)C(=O)N[C@@H](CCCCN)C(=O)N[C@H](C(=O)N[C@@H](CC(C)C)C(=O)N[C@H](C(=O)N[C@H](C(=O)NCC(=O)N[C@@H](CC(C)C)C(=O)N1CCC[C@H]1C(=O)N[C@@H](C)C(=O)N[C@@H](CC(C)C)C(=O)N[C@H](C(=O)N[C@@H](CO)C(=O)N[C@@H](Cc1c[nH]c2ccccc12)C(=O)N[C@H](C(=O)N[C@@H](CCCCN)C(=O)N[C@@H](CCCNC(=N)N)C(=O)N[C@@H](CCCCN)C(=O)N[C@@H](CCCNC(=N)N)C(=O)N[C@@H](CCC(N)=O)C(=O)N[C@@H](CCC(N)=O)C(N)=O)[C@@H](C)CC)[C@@H](C)CC)[C@@H](C)O)[C@@H](C)O)C(C)C)C(C)C [MLT]
- thermodynamic driving force of complex formation [5]: driven by entropy; also recorded: driven entropically
- ΔG [5]: -46.4 kJ/mol
- ΔS [5]: 28.0 cal/mol∙K
- n (binding stoichiometry) ([5]; one-site binding model): 1.38 ± 0.01
- ΔHb ([5]; exothermic): -11.4 ± 0.29 kJ/mol
- conformational change of MLT in the complex [6]: increased helicity
- enthalpy change, Hscen2-MLT (human centrin 2 (Hscen2)): much more favorable for binding
- inhibition of calmodulin (CaM) activity (calmodulin (CaM)): potent inhibitor
- affinity, human centrin 3-MLT, fold higher than Hscen2-MLT (human centrin 3): 2–3 fold
- thermodynamic driving force of complex formation, CaM (CaM (calmodulin); BtCaM, 25 °C, pH 7.0, ref [14]): driven by entropy
- dissociation constant (Kd), holo-CaM (CaM (calmodulin); holo-CaM-MLT, 1:1 molar ratio, ref [14],[15],[17]): low nanomolar range
- Kd (CaM (calmodulin); read-out: Kd, apo-CaM, ref [17],[18]): ~10 µM
- cytotoxicity (tumor): cytotoxicity
- effect on tumor growth (tumor): inhibitory effect on tumor growth
- binding site in crystal structure [7]: interacts with the C-terminal domain of Crcen; also recorded: limits its interaction to the C-terminal domain of centrin
